{"source": "PubChem BioAssay", "note": "Calls of active or inactive are those of the source.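 The calls were made as follows, unless noted: active = current rise at least 3 SD above the untreated control mean in each of two repeat wells; inactive = the rest.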", "data": [{"target": "Potassium voltage-gated channel subfamily KQT member 2 (Rattus norvegicus) (UniProt O88943)", "sequence (O88943 whole entry, looked up)": "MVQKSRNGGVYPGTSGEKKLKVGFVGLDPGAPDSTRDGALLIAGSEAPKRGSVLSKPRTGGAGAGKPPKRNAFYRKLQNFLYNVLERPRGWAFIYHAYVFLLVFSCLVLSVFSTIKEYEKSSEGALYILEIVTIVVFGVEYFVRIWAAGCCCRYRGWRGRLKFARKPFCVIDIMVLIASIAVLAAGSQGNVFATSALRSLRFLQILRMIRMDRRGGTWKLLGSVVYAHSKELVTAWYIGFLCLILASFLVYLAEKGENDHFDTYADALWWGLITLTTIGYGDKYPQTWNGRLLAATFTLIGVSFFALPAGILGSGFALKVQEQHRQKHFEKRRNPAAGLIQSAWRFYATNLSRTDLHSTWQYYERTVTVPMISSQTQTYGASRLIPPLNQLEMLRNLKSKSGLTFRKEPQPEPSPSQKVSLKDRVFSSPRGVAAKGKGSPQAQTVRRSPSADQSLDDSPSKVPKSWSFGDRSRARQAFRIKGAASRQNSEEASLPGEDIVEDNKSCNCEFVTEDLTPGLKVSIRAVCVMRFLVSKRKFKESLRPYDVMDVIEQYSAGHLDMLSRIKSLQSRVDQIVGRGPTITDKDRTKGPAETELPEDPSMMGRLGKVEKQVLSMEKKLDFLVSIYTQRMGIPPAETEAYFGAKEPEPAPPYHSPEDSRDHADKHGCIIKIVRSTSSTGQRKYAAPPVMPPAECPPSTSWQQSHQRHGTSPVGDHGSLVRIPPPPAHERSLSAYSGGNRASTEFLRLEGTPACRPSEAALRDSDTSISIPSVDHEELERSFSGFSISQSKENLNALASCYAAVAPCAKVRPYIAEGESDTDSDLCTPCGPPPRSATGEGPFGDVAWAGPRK", "assay": "rat KCNQ2 channel potentiation, selectivity assay for KCNQ1 potentiator project, KCNQ2-CHO-K1 cells (AID 493009;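 active = mean duplicate potentiation above the buffer control mean plus 5 SD of buffer wells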;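 also: assay conditions were tuned for KCNQ1 rather than KCNQ2 modulators; signal is max minus min fluorescence divided by baseline after thallium stimulus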)", "conditions": "FluxOR thallium flux fluorescence, at 10 µM; hits give high values, scaled: buffer 0, activator control 100", "values": [{"smiles": "CCOC(=O)Cn1c2ccccc2c2nc3ccccc3nc21", "outcome": "inactive"}, {"smiles": "CC(C)N(Cc1ccccc1)C(=S)NC(=O)C1(C)CC1(Cl)Cl", "note": "(stereo unspecified)", "potentiation": "354% (active)"}, {"smiles": "O=C(c1ccco1)N1CCN=C1SCc1ccc(F)cc1", "outcome": "inactive"}, {"smiles": "CCOC(=O)c1ccc(Oc2nc(NC(C)(C)C)nc(N(C)C)n2)cc1", "outcome": "inactive"}, {"smiles": "CC(C)(C)NC(=O)C(=O)NNC(=O)C12CC3CC(CC(C3)C1)C2", "potentiation": "192% (active)"}, {"smiles": "S=c1nc(C2CCCCC2)n(-c2ccccc2)[nH]1", "potentiation": "362% (active)"}, {"smiles": "COc1ccc(OCC(=O)N2CCCC2=O)c([N+](=O)[O-])c1", "outcome": "inactive"}, {"smiles": "CCOC(=O)c1c(-c2ccccc2)oc2ccc(O)c(CN3CCN(C)CC3)c12", "outcome": "inactive"}, {"smiles": "Cc1ccc(NC(=O)CCS(=O)(=O)c2cccc3nonc23)c(Br)c1", "outcome": "inactive"}, {"smiles": "Cc1ccc(NC(=S)NC(=O)c2cncc(Br)c2)cc1Cl", "potentiation": "449% (active)"}, {"smiles": "COc1ccccc1N1C(=NC(=O)C(C)Oc2ccccc2)SC2CS(=O)(=O)CC21", "note": "(stereo unspecified)", "outcome": "inactive"}, {"smiles": "CCCCN1C=CC(=C2C(=O)c3ccccc3C2=O)C=C1", "outcome": "inactive"}, {"smiles": "O=C(NCc1ccccc1)c1onc(CSc2ccc(F)cc2)c1C(=O)NCCCN1CCOCC1", "outcome": "inactive"}, {"smiles": "O=C(NC(=S)NCc1ccccc1)c1cccs1", "potentiation": "232% (active)"}, {"smiles": "COc1cc(CN2CCC(C)CC2)ccc1OCc1ccccc1", "potentiation": "300% (active)"}, {"smiles": "COc1ccc(CNC(=O)CNC(C)c2ccc(F)cc2)cc1", "note": "(stereo unspecified)", "outcome": "inactive"}, {"smiles": "Cc1cc(N=Cc2cc(Br)ccc2O)no1", "outcome": "inactive"}, {"smiles": "Cc1ccc(C(=O)Nc2nc(-c3ccccc3)c(-c3ccccc3)o2)cc1", "potentiation": "248% (active)"}, {"smiles": "Cc1ccc(NC(=O)C(=O)NNC(=O)c2ccccc2C)cc1Cl", "potentiation": "400% (active)"}, {"smiles": "Cn1nc(SCC(=O)O)sc1=S", "outcome": "inactive"}, {"smiles": "COc1cccc(/C=N/NC(=O)C(C)n2nc(C)c([N+](=O)[O-])c2C)c1O", "note": "(stereo unspecified)", "outcome": "inactive"}]}, {"target": "Potassium voltage-gated channel subfamily KQT member 1 (Homo sapiens) (UniProt P51787)", "sequence (P51787 whole entry, looked up)": "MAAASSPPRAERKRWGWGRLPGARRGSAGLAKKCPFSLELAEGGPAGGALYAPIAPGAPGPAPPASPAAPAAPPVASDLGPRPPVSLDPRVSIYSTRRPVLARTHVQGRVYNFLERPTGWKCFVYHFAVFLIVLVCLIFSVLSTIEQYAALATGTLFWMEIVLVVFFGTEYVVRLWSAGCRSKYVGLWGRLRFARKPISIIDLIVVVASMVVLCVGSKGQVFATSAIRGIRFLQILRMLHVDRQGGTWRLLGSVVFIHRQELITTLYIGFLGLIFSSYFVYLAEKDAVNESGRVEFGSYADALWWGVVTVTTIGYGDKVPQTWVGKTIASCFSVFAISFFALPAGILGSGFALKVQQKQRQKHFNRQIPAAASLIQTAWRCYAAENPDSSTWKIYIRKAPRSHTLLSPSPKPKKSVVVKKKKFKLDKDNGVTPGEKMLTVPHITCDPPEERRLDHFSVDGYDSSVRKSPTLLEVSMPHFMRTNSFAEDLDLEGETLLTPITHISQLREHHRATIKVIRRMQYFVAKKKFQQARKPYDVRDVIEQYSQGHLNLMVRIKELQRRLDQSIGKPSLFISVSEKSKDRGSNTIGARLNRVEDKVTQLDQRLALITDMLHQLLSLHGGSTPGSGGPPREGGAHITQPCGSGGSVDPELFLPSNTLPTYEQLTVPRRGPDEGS", "assay": "KCNQ1 channel current potentiators, confirmation, orthogonal assay for KCNQ1 potentiator project, IonWorks patch clamp, KCNQ1-CHO cells (AID 493184)", "conditions": "automated patch clamp current, at 10 µM; hits give high values", "in_short": "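Material: KCNQ1-expressing CHO cells; doses: 10 µM final, single point; probe or stimulus: voltage step from -90 mV holding to +40 mV, 2,000 ms; signal: automated voltage clamp, amphotericin B perforated patch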", "values": [{"smiles": "Cc1ccc(-c2csc(=S)[nH]2)cc1", "outcome": "inactive"}, {"smiles": "Fc1ccccc1C(c1nnnn1C1CCCC1)N1CCN(Cc2ccccc2)CC1", "note": "(stereo unspecified)", "outcome": "inactive"}, {"smiles": "CCC1(c2ccccc2)NC(=O)N(CC(=O)Nc2ccccc2C(=O)N2CCCCC2)C1=O", "note": "(stereo unspecified)", "outcome": "inactive"}, {"smiles": "Cc1sc2ncnc(SCC(=O)c3ccc(O)cc3O)c2c1C", "outcome": "inactive"}, {"smiles": "Oc1ccc(N=Nc2ccc3c(c2)OCCO3)c2ncccc12", "outcome": "inactive"}, {"smiles": "CCC(/C=N/NC(=O)C1COc2ccccc2O1)CC", "note": "(stereo unspecified)", "outcome": "inactive"}, {"smiles": "COc1cccc(C2=NOC(C(=O)NCc3ccccc3)C2)c1", "note": "(stereo unspecified)", "outcome": "inactive"}, {"smiles": "COc1ccccc1CNC(=O)c1oc2ccc(S(=O)(=O)N3CCOCC3)cc2c1C", "outcome": "inactive"}, {"smiles": "O=C(O)CSc1cc(NS(=O)(=O)c2ccc(Br)cc2)c2ccccc2c1O", "outcome": "inactive"}, {"smiles": "Cc1ccc(-c2ccc(C3C(C#N)=C(N)Oc4n[nH]c(C)c43)o2)cc1", "note": "(stereo unspecified)", "outcome": "inactive"}, {"smiles": "Cc1cc(Cl)ccc1OCc1n[nH]c(=S)n1C1CCCCC1", "outcome": "inactive"}, {"smiles": "C(=N\\NC(=Nc1ccccc1)c1ccccn1)/c1ccccn1", "outcome": "inactive"}, {"smiles": "COc1cnc(-c2ccccn2)nc1Oc1ccccc1Cl", "outcome": "inactive"}, {"smiles": "Cc1cc(NC(=O)CSc2cn(CCNC(=O)c3ccc(F)cc3)c3ccccc23)no1", "outcome": "inactive"}, {"smiles": "Cc1cccc(C(=O)NC(=S)N(C)C2CCCCC2)c1", "outcome": "inactive"}, {"smiles": "CN(C)C(=S)NC(=O)c1cccc(Cl)c1", "outcome": "inactive"}, {"smiles": "CCCc1c(C)[nH]c2ccc(NC(C)=O)cc2c1=O", "outcome": "inactive"}, {"smiles": "Cc1cc2n(n1)SC(Nc1ccc(F)c(Cl)c1)N2", "note": "(stereo unspecified)", "outcome": "inactive"}, {"smiles": "C=C[C@@]1(C)CC(=O)[C@]2(O)[C@@]3(C)[C@@H](O)CCC(C)(C)[C@@H]3[C@H](OC(C)=O)[C@H](O)[C@@]2(C)O1", "outcome": "inactive"}, {"smiles": "CCOC(=O)Cn1c2ccccc2c2nc3ccccc3nc21", "outcome": "inactive"}, {"smiles": "CC(C)N(Cc1ccccc1)C(=S)NC(=O)C1(C)CC1(Cl)Cl", "note": "(stereo unspecified)", "outcome": "inactive"}, {"smiles": "O=C(c1ccco1)N1CCN=C1SCc1ccc(F)cc1", "outcome": "inactive"}, {"smiles": "CCOC(=O)c1ccc(Oc2nc(NC(C)(C)C)nc(N(C)C)n2)cc1", "outcome": "inactive"}, {"smiles": "CC(C)(C)NC(=O)C(=O)NNC(=O)C12CC3CC(CC(C3)C1)C2", "outcome": "inactive"}, {"smiles": "S=c1nc(C2CCCCC2)n(-c2ccccc2)[nH]1", "outcome": "inactive"}, {"smiles": "COc1ccc(OCC(=O)N2CCCC2=O)c([N+](=O)[O-])c1", "outcome": "inactive"}, {"smiles": "CCOC(=O)c1c(-c2ccccc2)oc2ccc(O)c(CN3CCN(C)CC3)c12", "outcome": "inactive"}, {"smiles": "Cc1ccc(NC(=O)CCS(=O)(=O)c2cccc3nonc23)c(Br)c1", "outcome": "inactive"}, {"smiles": "Cc1ccc(NC(=S)NC(=O)c2cncc(Br)c2)cc1Cl", "outcome": "inactive"}, {"smiles": "COc1ccccc1N1C(=NC(=O)C(C)Oc2ccccc2)SC2CS(=O)(=O)CC21", "note": "(stereo unspecified)", "outcome": "inactive"}, {"smiles": "CCCCN1C=CC(=C2C(=O)c3ccccc3C2=O)C=C1", "outcome": "inactive"}, {"smiles": "O=C(NCc1ccccc1)c1onc(CSc2ccc(F)cc2)c1C(=O)NCCCN1CCOCC1", "outcome": "inactive"}, {"smiles": "O=C(NC(=S)NCc1ccccc1)c1cccs1", "outcome": "inactive"}, {"smiles": "COc1cc(CN2CCC(C)CC2)ccc1OCc1ccccc1", "outcome": "inactive"}, {"smiles": "COc1ccc(CNC(=O)CNC(C)c2ccc(F)cc2)cc1", "note": "(stereo unspecified)", "outcome": "inactive"}, {"smiles": "Cc1cc(N=Cc2cc(Br)ccc2O)no1", "outcome": "inactive"}, {"smiles": "Cc1ccc(C(=O)Nc2nc(-c3ccccc3)c(-c3ccccc3)o2)cc1", "outcome": "inactive"}, {"smiles": "Cc1ccc(NC(=O)C(=O)NNC(=O)c2ccccc2C)cc1Cl", "outcome": "inactive"}, {"smiles": "Cn1nc(SCC(=O)O)sc1=S", "outcome": "inactive"}, {"smiles": "COc1cccc(/C=N/NC(=O)C(C)n2nc(C)c([N+](=O)[O-])c2C)c1O", "note": "(stereo unspecified)", "outcome": "inactive"}]}]}
